Results taken from PMC12124638 (Journal of medicinal chemistry, 2017).
Non-standard residues stand in square brackets, D forms with d. Residues, ends and D or L forms follow the SMILES beside them. *: point of attachment. Cha = N[C@@H](CC1CCCCC1)C(=O)O; Decanoyl = CCCCCCCCCC(=O)*; Heptanoyl = CCCCCCC(=O)*; Octanoyl = CCCCCCCC(=O)*; Dab = NCC[C@H](N)C(=O)O; Hexanoyl = CCCCCC(=O)*

Experiments:
[1] = system: Klebsiella pneumoniae ATCC 13883; assay: Sensitization to antibiotics, checkerboard MIC; format: cell-based; details: for Sensitization factor, rifampicin, Klebsiella pneumoniae ATCC 13883: ratio of the MIC in the absence of paenipeptins to that in the presence of 4 μg/mL; for Sensitization factor, clarithromycin, Klebsiella pneumoniae ATCC 13883: MIC without / with 4 μg/mL paenipeptin
[2] = system: Acinetobacter baumannii ATCC 19606; assay: Sensitization to antibiotics, checkerboard MIC; format: cell-based; details: for Sensitization factor, rifampicin, Acinetobacter baumannii ATCC 19606: ratio of the MIC in the absence of paenipeptins to that in the presence of 4 μg/mL
[3] = system: methicillin-resistant S. aureus ATCC 43300
[4] = system: P. aeruginosa ATCC 27853
[5] = system: A. baumannii ATCC 19606
[6] = system: methicillin-resistant S. aureus strain LAC; assay: Catheter-associated biofilm in vitro; format: cell-based, Staphylococcus aureus; details: for reduction of viable biofilm-associated S. aureus cells: established catheter biofilm, n=6 catheters
[7] = system: Escherichia coli ATCC 25922; assay: MIC in 95% human serum; format: cell-based; details: against both E. coli and S. aureus; 95% human serum versus TSB
[8] = system: S. aureus ATCC 29213; assay: Time-kill assay; format: cell-based, Staphylococcus aureus; details: for reduction of viable S. aureus cells: after 4 h
Summary of the method: (§1)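 Time-kill is run with test compound at 8, 16 and 32 μg/mL. Surviving cells are counted by plating on TSA at 0, 2, 4, 6 and 24 h. Three independent experiments are run, one replicate each. Results are given as mean ± standard deviation, and final-timepoint counts are compared by ANOVA with Tukey HSD.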

[9] = system: S. aureus ATCC 29213; assay: Cytoplasmic membrane integrity assay, DiSC3; format: cell-based, Staphylococcus aureus; details: increase of DiSC3(5) fluorescence; tested 8–64 μg/mL
[10] = system: P. aeruginosa ATCC 27853; assay: Cytoplasmic membrane integrity assay, DiSC3; format: cell-based, Pseudomonas aeruginosa; details: increase of DiSC3(5) fluorescence; tested 8–64 μg/mL; buffer with 0.2 mM EDTA
[11] = system: S. aureus ATCC 29213; assay: Potassium ion release assay, PBFI probe; format: cell-based, Staphylococcus aureus; details: PBFI fluorescence; tested 8–64 μg/mL
[12] = system: P. aeruginosa ATCC 27853; assay: Potassium ion release assay, PBFI probe; format: cell-based, Pseudomonas aeruginosa; details: PBFI fluorescence; tested 8–64 μg/mL
[13] = system: P. aeruginosa ATCC 27853; assay: Time-kill assay; format: cell-based, Pseudomonas aeruginosa
Summary of the method: as §1

[14] = system: P. aeruginosa ATCC 27853; assay: Impact of purified lipopolysaccharide; format: cell-based, Pseudomonas aeruginosa; details: LPS from E. coli O111:B4 at 100 μg/ml; analogue 17 at 16 μg/mL; 37°C, 60 min
Summary of the method: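 Cells are diluted in TSB to about 10^6 CFU/mL. E. coli O111:B4 LPS (final 10, 25, 50 or 100 μg/mL) is added, then test compound at final 16 μg/mL. Incubation is 60 min at 37 °C with shaking at 200 rpm. Survivors are counted on TSA. Three independent experiments are run, one replicate each. Counts are analysed by ANOVA and Tukey HSD.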

[15] = system: P. aeruginosa ATCC 27853; assay: Catheter-associated biofilm in vitro; format: cell-based, Pseudomonas aeruginosa; details: 40× MIC (40 μg/ml), 72 h exposure, n=6
[16] = cited from earlier work
[17] = system: Gram-negative bacteria; details: cited from earlier work
[18] = system: E. coli UAMS-ECPR2; format: cell-based, Escherichia coli; details: polymyxin-resistant derivative of E. coli ATCC 25922
[19] = system: K. pneumoniae UAMS-KPPR1; assay: MIC, polymyxin-resistant strain; format: cell-based, Klebsiella pneumoniae; details: polymyxin-resistant derivative of K. pneumoniae ATCC 13883
[20] = system: E. coli UAMS-ECPR1; assay: MIC, polymyxin-resistant strain; format: cell-based, Escherichia coli; details: polymyxin-resistant derivative of E. coli ATCC 25922
[21] = system: K. pneumoniae UAMS-KPPR3; assay: MIC, polymyxin-resistant strain; format: cell-based, Klebsiella pneumoniae; details: polymyxin-resistant derivative of K. pneumoniae ATCC 13883
[22] = system: Klebsiella pneumoniae AR 0109; assay: MIC, polymyxin-resistant strain; format: cell-based; details: FDA-CDC Antibiotic-Resistance Bank
[23] = MIC without / with 4 μg/mL paenipeptin

CCCCCC(=O)N[C@@H](CCN)C(=O)N[C@H](C(=O)N[C@@H](CCN)C(=O)N[C@H](Cc1ccccc1)C(=O)N[C@@H](CC(C)C)C(=O)N[C@@H](CCN)C(=O)N[C@@H](C(=O)N[C@@H](CC(C)C)C(=O)N[C@@H](CO)C(N)=O)C(C)C)[C@@H](C)CC [Analogue 1] (Hexanoyl-[Dab]I[Dab][dF]L[Dab][dV]LS-NH2)
Sensitization factor, rifampicin, Klebsiella pneumoniae ATCC 13883 [1]: 8,192
Sensitization factor, rifampicin, Acinetobacter baumannii ATCC 19606 [2]: 4,096–8,192

CCCCCCC(=O)N[C@@H](CCN)C(=O)N[C@H](C(=O)N[C@@H](CCN)C(=O)N[C@H](Cc1ccccc1)C(=O)N[C@@H](CC(C)C)C(=O)N[C@@H](CCN)C(=O)N[C@@H](C(=O)N[C@@H](CC(C)C)C(=O)N[C@@H](CO)C(N)=O)C(C)C)C(C)C [Analogue 2] (Heptanoyl-[Dab]V[Dab][dF]L[Dab][dV]LS-NH2)
Sensitization factor, rifampicin, Klebsiella pneumoniae ATCC 13883 [1]: 4,096
Sensitization factor, rifampicin, Acinetobacter baumannii ATCC 19606 [2]: 256–512

CCCCCCCC(=O)N[C@@H](CCN)C(=O)N[C@H](C(=O)N[C@@H](CCN)C(=O)N[C@H](Cc1ccccc1)C(=O)N[C@@H](CC(C)C)C(=O)N[C@@H](CCN)C(=O)N[C@@H](C(=O)N[C@@H](CC(C)C)C(=O)N[C@@H](CCN)C(N)=O)C(C)C)[C@@H](C)CC [Analogue 9] (Octanoyl-[Dab]I[Dab][dF]L[Dab][dV]L[Dab]-NH2)
Sensitization factor, clarithromycin, Klebsiella pneumoniae ATCC 13883 [1]: 2,048
Sensitization factor, rifampicin, Klebsiella pneumoniae ATCC 13883 [1]: ≥8,192
Sensitization factor, clarithromycin, Acinetobacter baumannii ATCC 19606 [2, 23]: 4,096–8,192
Sensitization factor, erythromycin, Acinetobacter baumannii ATCC 19606 [2, 23]: 128–256
Sensitization factor, vancomycin, Acinetobacter baumannii ATCC 19606 [2, 23]: 64–128
Sensitization factor, rifampicin, Acinetobacter baumannii ATCC 19606 [2]: 8,192

CCCCCCCC(=O)N[C@@H](CCN)C(=O)N[C@@H](CCN)C(=O)N[C@@H](CCN)C(=O)N[C@H](Cc1ccccc1)C(=O)N[C@@H](CC(C)C)C(=O)N[C@@H](CCN)C(=O)N[C@@H](C(=O)N[C@@H](CC(C)C)C(=O)N[C@@H](CCN)C(N)=O)C(C)C [Analogue 10] (Octanoyl-[Dab][Dab][Dab][dF]L[Dab][dV]L[Dab]-NH2)
MIC, S. aureus ATCC 43300 [3]: >32 µg/mL
MIC, P. aeruginosa ATCC 27853 [4]: 16 to 32 µg/mL
MIC, A. baumannii ATCC 19606 [5]: >32 µg/mL
Sensitization factor, rifampicin, Acinetobacter baumannii ATCC 19606 [2]: 256–512

CCCCCCCCCC(=O)N[C@@H](CCN)C(=O)N[C@H](C(=O)N[C@@H](CCN)C(=O)N[C@H](Cc1ccccc1)C(=O)N[C@@H](CC(C)C)C(=O)N[C@@H](CCN)C(=O)N[C@@H](C(=O)N[C@@H](CC(C)C)C(=O)N[C@@H](CO)C(N)=O)C(C)C)[C@@H](C)CC [Analogue 12] (Decanoyl-[Dab]I[Dab][dF]L[Dab][dV]LS-NH2)
activity in the context of an established catheter-associated biofilm ([6]; data not shown): no activity

CCCCCCCCCC(=O)N[C@@H](CCN)C(=O)N[C@H](C(=O)N[C@H](C(=O)N[C@H](CC(C)C)C(=O)N[C@@H](CC(C)C)C(=O)N[C@@H](CCN)C(=O)N[C@@H](C(=O)N[C@@H](CC(C)C)C(=O)N[C@@H](CO)C(N)=O)C(C)C)[C@@H](C)O)[C@@H](C)CC [Analogue 13] (Decanoyl-[Dab]IT[dL]L[Dab][dV]LS-NH2)
MIC, S. aureus ATCC 43300 [3]: >32 µg/mL
MIC, A. baumannii ATCC 19606 [5]: >32 µg/mL
synergism with rifampicin, in words ([2]; against Acinetobacter and Klebsiella): did not show synergism

CC[C@H](C)[C@H](NC(=O)[C@H](CCN)NC(=O)[C@@H](N)CC1CCCCC1)C(=O)N[C@@H](CCN)C(=O)N[C@H](Cc1ccccc1)C(=O)N[C@@H](CC(C)C)C(=O)N[C@@H](CCN)C(=O)N[C@@H](C(=O)N[C@@H](CC(C)C)C(=O)N[C@@H](CO)C(N)=O)C(C)C [Analogue 16] (H-[Cha][Dab]I[Dab][dF]L[Dab][dV]LS-NH2)
Sensitization factor, clarithromycin, Klebsiella pneumoniae ATCC 13883 [1]: 2,048–4,096
Sensitization factor, rifampicin, Klebsiella pneumoniae ATCC 13883 [1]: ≥8,192
Sensitization factor, ampicillin, Acinetobacter baumannii ATCC 19606 [2, 23]: 2–4
Sensitization factor, clarithromycin, Acinetobacter baumannii ATCC 19606 [2, 23]: 2,048
Sensitization factor, vancomycin, Acinetobacter baumannii ATCC 19606 [2, 23]: 32–64
Sensitization factor, rifampicin, Acinetobacter baumannii ATCC 19606 [2]: 4,096

CC(C)C[C@H](NC(=O)[C@@H](Cc1ccccc1)NC(=O)[C@H](CCN)NC(=O)[C@H](Cc1ccccc1)NC(=O)[C@H](CCN)NC(=O)[C@@H](N)CC1CCCCC1)C(=O)N[C@@H](CCN)C(=O)N[C@H](CC(C)C)C(=O)N[C@@H](Cc1ccccc1)C(=O)N[C@@H](CO)C(N)=O [Analogue 17] (H-[Cha][Dab]F[Dab][dF]L[Dab][dL]FS-NH2)
increase in MIC in the presence of human serum [7]: 8 to 16 fold
reduction in activity in the presence of human serum [7]: 88–94%
viable S. aureus cells on exposure ([8]; 8 μg/ml): Regrowth
reduction of viable S. aureus cells ([8]; 16 μg/ml): 3.1 logs
reduction of viable S. aureus cells ([8]; 32 μg/ml): 5.4 logs
concentration that depolarized the membrane potential [9]: ≥ 16 µg/mL
reduction of viable biofilm-associated S. aureus cells ([6]; 40 μg/mL (5 × MIC), 72 h exposure): 3 log
reduction of viable biofilm-associated S. aureus cells ([6]; 160 μg/mL (20 × MIC), 72 h exposure): 5 log
catheters completely cleared of viable bacteria ([6]; 20 times the MIC of each antibiotic, six catheters, 72 h exposure): 50%
concentration that depolarized the membrane potential [10]: ≥ 16 µg/mL
concentration that significantly released intracellular potassium ions [11]: 32 to 64 µg/mL
concentration that significantly released intracellular potassium ions [12]: 32 to 64 µg/mL
reduction of viable P. aeruginosa cells ([13]; 8 μg/ml, 2 h): 2.2 log
viable P. aeruginosa cells at 24 h ([13]; 8 μg/ml, 24 h): significant bacterial regrowth
reduction of viable P. aeruginosa cells ([13]; 16 μg/ml, within 2 h): 3.7 logs
viable P. aeruginosa cells after 24 h exposure ([13]; 32 μg/ml or 16 μg/ml, 24 h): no viable cells were detected
reduction of viable P. aeruginosa cells ([13]; 32 μg/ml, within 2 h): 5.1 logs
impact of purified LPS on bactericidal activity [14]: neutralized the bactericidal activity
reduction in the number of viable P. aeruginosa cells in an established biofilm [15]: 2.6 log

CCCCCCCCCC(=O)N[C@@H](Cc1c[nH]c2ccccc12)C(=O)N[C@H](CC(N)=O)C(=O)N[C@@H](CC(=O)O)C(=O)N[C@@H]1C(=O)NCC(=O)N[C@@H](CCCN)C(=O)N[C@@H](CC(=O)O)C(=O)N[C@H](C)C(=O)N[C@@H](CC(=O)O)C(=O)NCC(=O)N[C@H](CO)C(=O)N[C@@H]([C@H](C)CC(=O)O)C(=O)N[C@@H](CC(=O)c2ccccc2N)C(=O)O[C@@H]1C [daptomycin]
bound to plasma proteins [16]: 94%

CO[C@H]1/C=C/O[C@@]2(C)Oc3c(C)c(O)c4c(O)c(c(/C=N/N5CCN(C)CC5)c(O)c4c3C2=O)NC(=O)/C(C)=C\C=C\[C@H](C)[C@H](O)[C@@H](C)[C@@H](O)[C@@H](C)[C@H](OC(C)=O)[C@@H]1C [rifampicin, reference compound]
MIC of rifampicin against Gram-negative bacteria without C10X [17]: 8 to 32 µg/mL
MIC ([2]; Acinetobacter baumannii, ATCC19606, read-out: MIC of rifampicin alone, in μM): 19.4 µM

Polymyxin B
MIC, E. coli UAMS-ECPR2 [18]: 32 µg/mL
MIC, K. pneumoniae UAMS-KPPR1 [19]: >32 µg/mL
MIC, E. coli UAMS-ECPR1 [20]: 32 µg/mL
MIC, K. pneumoniae UAMS-KPPR3 [21]: >32 µg/mL
MIC, Klebsiella pneumoniae AR 0109 [22]: 16 to 32 µg/mL
